The record followed here is ChEMBL document CHEMBL1122709, “Synthesis and biological activity of a new class of cytotoxic agents: N-(3-oxoprop-1-enyl)-substituted pyrimidines and purines” (J Med Chem, 1984).

Series [1] relates to HeLa. Briefly: Inhibition of macromolecular synthesis in HeLa cells assayed by the incorporation of radioactive leucine into protein. Type of series: functional, cell-based. The note with it: Homo sapiens. In a few lines:
(§1)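 HeLa S3 suspension culture in MEM with 5% fetal calf serum and 2 mM L-glutamine. Cells incubated with 0.5 μCi of labeled precursor: [methyl-3H]thymidine for DNA, [5,6-3H]uridine (40 Ci/mmol) for RNA, L-[4,5-3H]leucine (56 Ci/mmol) for protein. Synthesis rate taken as precursor uptake into cold TCA-insoluble material.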

Series [2] concerns HeLa. In words: Inhibition of macromolecular synthesis in HeLa cells assayed by the incorporation of radioactive thymidine into DNA. The conditions noted are these: Homo sapiens. Type of series: functional, cell-based. In a few lines:
as §1

Series [3] has as its system HeLa. Briefly: Inhibition of macromolecular synthesis in HeLa cells assayed by the incorporation of radioactive uridine into RNA. The conditions noted are these: Homo sapiens. Type of series: functional, cell-based. The essentials:
as §1

In series [4] the test system is HeLa. In words: Inhibition of HeLa cells growth (cytotoxicity). It counts as functional. The conditions noted are these: Homo sapiens, read-out: ID50 (the source's name). In a few lines:
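HeLa cells in complete medium, grown to 1.7 × 10^5/mL (100 mL culture). Incubated 16 h with varying concentrations of inhibitor, then growth inhibition assessed.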

A short description of series [5]: Compound was evaluated for its half-life when nucleophile was added in solution buffered at pH 7.2 in the presence of aminoethanol. Type of series: ADME. The note with it: buffered solution with added nucleophile (aminoethanol). In a few lines:
(§2)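 Half-life of each compound measured in aqueous solution buffered at pH 7.2 with a nucleophile, glutathione or aminoethanol, added. Reaction followed kinetically as disappearance of the propenal.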

A short description of series [6]: Compound was evaluated for its half-life when nucleophile was added in solution buffered at pH 7.2 in the presence of glutathione. It counts as ADME. The note with it: buffered solution with added nucleophile (glutathione). The essentials: as §2

For the compound `O=C/C=C/n1ccc(=O)[nH]c1=O`, the IC50 with HeLa [1] came to 30 µM; in the series on HeLa [2] it was 30 µM; in the series with HeLa [3] it was 30 µM; in the series on HeLa [4] it was 4 µM.

For `Nc1ccn(/C=C/C=O)c(=O)n1`, the IC50 is above 100 µM in the series with HeLa [1], above 100 µM with HeLa [2], above 100 µM in the series on HeLa [3] and 15 µM in the series with HeLa [4].

`Cc1cn(/C=C/C#N)c(=O)[nH]c1=O`: the IC50 in the series with HeLa [1], with HeLa [2] and in the series with HeLa [3] was above 100 µM throughout.

As for `Cc1cn(C)c(=O)n(/C=C/C=O)c1=O`, the IC50 with HeLa [1] was 15 µM; in the series on HeLa [2], 10 µM; in the series with HeLa [3], 15 µM; in the series on HeLa [4], 3 µM.

Regarding `Cc1cn(/C=C/CO)c(=O)[nH]c1=O`, the IC50 with HeLa [1], with HeLa [2] and with HeLa [3] was above 100 µM each time.

Regarding `Nc1nc(O)c2ncn(/C=C/C=O)c2n1`, the IC50 was above 100 µM in the series with HeLa [1], above 100 µM in the series on HeLa [2], 50 µM in the series on HeLa [3] and 24 µM in the series with HeLa [4].

As to `CCOC(=O)/C=C/n1cnc2c(N)ncnc21`, the IC50 in the series with HeLa [1] came to 100 µM; in the series on HeLa [2] it was 60 µM; with HeLa [3] it was 100 µM.

As to `O=C/C=C/n1cc(C(F)(F)F)c(=O)[nH]c1=O`, the IC50 in the series on HeLa [1] was 80 µM; in the series on HeLa [2], 60 µM; in the series with HeLa [3], above 100 µM.

As for `CC(=O)/C=C/n1cc(C)c(=O)[nH]c1=O`, the IC50 in the series on HeLa [1], in the series on HeLa [2] and in the series with HeLa [3] was above 100 µM throughout.

On to `Cc1cn(/C=C/C=O)c(=O)[nH]c1=O`, for which the IC50 with HeLa [1] is 25 µM; with HeLa [2] it was 23 µM; in the series on HeLa [3], 100 µM; in the series on HeLa [4] it was 1 µM. Further, the half-life (in general, the time needed for the level to fall by half in the phase considered) in series [5] was 18 h; in series [6], 3.5 min.

Turning to `Cc1cn(COCCO)c(=O)n(/C=C/C=O)c1=O`, the IC50 with HeLa [1] amounted to 20 µM; in the series on HeLa [2], 20 µM; in the series on HeLa [3], 20 µM; with HeLa [4], 6 µM.

For `Nc1ncnc2c1ncn2/C=C/C=O`, the IC50 in the series with HeLa [1] is above 100 µM; with HeLa [2], 30 µM; with HeLa [3], above 100 µM; in the series with HeLa [4], 2 µM. The half-life is 15 h in series [5] and 2.1 min in series [6].

For `Cc1cn([C@@H]2O[C@H](CO)[C@@H](O)[C@@H]2O)c(=O)n(/C=C/C=O)c1=O`, the IC50 was above 100 µM in the series on HeLa [1], 40 µM with HeLa [2], 100 µM with HeLa [3] and 40 µM in the series with HeLa [4].

Consider `Cc1cn([C@@H]2O[C@H](CO)[C@@H](O)[C@H]2O)c(=O)n(/C=C/C=O)c1=O`, for which the IC50 is above 100 µM with HeLa [1], above 100 µM in the series with HeLa [2] and 100 µM in the series on HeLa [3].

For `O=C/C=C/n1c(=O)ccn([C@H]2C[C@H](O)[C@@H](CO)O2)c1=O`, the IC50 in the series on HeLa [1] came out at 15 µM; with HeLa [2], 0.8 µM; in the series with HeLa [3], 15 µM; with HeLa [4], 1 µM.

Take `N#C/C=C/n1c(=O)ccn([C@H]2C[C@H](O)[C@@H](CO)O2)c1=O`: the IC50 was above 100 µM in the series on HeLa [1], 100 µM with HeLa [2] and 100 µM in the series with HeLa [3].

With `CC(=O)/C=C/n1c(=O)ccn([C@H]2C[C@H](O)[C@@H](CO)O2)c1=O`, the IC50 is above 100 µM with HeLa [1], 1.5 µM in the series with HeLa [2], 6 µM in the series with HeLa [3] and 6 µM in the series with HeLa [4].

As for `Cc1cn([C@H]2C[C@H](O)[C@@H](CO)O2)c(=O)n(/C=C/C=O)c1=O`, the IC50 worked out at 15 µM with HeLa [1], 0.5 µM in the series on HeLa [2], 20 µM in the series with HeLa [3] and 1 µM with HeLa [4]. Moreover, the half-life is 25 h in series [5] and 8 min in series [6].

On to `Cc1cn([C@H]2C[C@H](O)[C@@H](CO)O2)c(=O)n(/C=C/CO)c1=O`, for which the IC50 with HeLa [1] is above 100 µM; in the series on HeLa [2], 5 µM; in the series with HeLa [3], 5 µM; in the series with HeLa [4] it was 60 µM.

`O=C/C=C/n1c(=O)c(I)cn([C@H]2C[C@H](O)[C@@H](CO)O2)c1=O`: the IC50 with HeLa [1] stood at 15 µM; in the series with HeLa [2], 0.3 µM; in the series with HeLa [3], 80 µM; in the series on HeLa [4], 20 µM.

As for `Cc1cn(/C=C/C=N/O)c(=O)[nH]c1=O`, the IC50 in the series with HeLa [1], with HeLa [2] and with HeLa [3] was above 100 µM throughout.

`O=C/C=C/n1cc(CO)c(=O)[nH]c1=O`: the IC50 in the series with HeLa [1], with HeLa [2] and in the series with HeLa [3] was above 100 µM in each case.

With `O=C/C=C/n1cc(F)c(=O)[nH]c1=O`, the IC50 in the series on HeLa [1] was 40 µM; in the series with HeLa [2], 60 µM; with HeLa [3], 90 µM; in the series on HeLa [4], 3 µM.

With `O=C/C=C/n1c(=O)ccn(C2O[C@H](CO)[C@@H](O)[C@H]2O)c1=O` (stereo partly drawn), the IC50 is above 100 µM in the series with HeLa [1], 10 µM with HeLa [2], 3 µM with HeLa [3] and 9 µM in the series with HeLa [4].
